From ChEMBL document CHEMBL1136633, “Synthesis and thrombolytic activity of fibrinogen fragment related cyclopeptides” (Bioorg Med Chem Lett, 2003)
Where a SMILES comes first, the peptide text is derived from it.

Key:
[1] = In vitro stability to trypsin promoting hydrolysis after 64h incubation time; format: ADME; details: read-out: Degradation
Summary of the method: (§1)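 Test compound (10 mg) dissolved in 1 mL phosphate buffer pH 8, then 0.5 mg pepsin or trypsin added. Mixture held at 37 °C. Remaining compound was measured hourly by HPLC using 25% CH₃OH in water with 0.1% CF₃COOH, and percent degradation was derived.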

[2] = In vitro stability to pepsin promoting hydrolysis after 84 hr incubation time; format: ADME; details: read-out: Degradation; summary of the method: as §1
[3] = In vitro stability to pepsin promoting hydrolysis after 64h incubation time; format: ADME; details: read-out: Degradation; summary of the method: as §1
[4] = In vitro stability to trypsin promoting hydrolysis after 84 hr incubation time; format: ADME; details: read-out: Degradation; summary of the method: as §1
Rattus norvegicus [5] = test: In vivo thrombolytic activity at a dose of 20.0 mg in male rat; format: functional
Summary of the method: (§2)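 Rat arterial-venous shunt. Arterial blood (1.0 mL) from the right carotid was collected onto a stainless steel helix for 15 min to form a thrombus, which was weighed. The helix was placed in a heparin-filled (50 IU/mL in NS) polyethylene shunt to the left jugular vein. Heparin was injected, then compound. Blood circulated 90 min and the helix was reweighed. Readout was thrombus mass reduction; N=8, NS vehicle, ANOVA.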

Rattus norvegicus [6] = test: In vivo thrombolytic activity at a dose of 10.0 mg in male rat; format: functional; summary of the method: as §2
Rattus norvegicus [7] = test: In vivo thrombolytic activity at a dose of 5.0 mg in male rat; format: functional; summary of the method: as §2
[8] = In vitro stability to pepsin promoting hydrolysis after 1 hr incubation time; format: ADME; details: read-out: Degradation; summary of the method: as §1
[9] = In vitro stability to pepsin promoting hydrolysis after 8 hr incubation time; format: ADME; details: read-out: Degradation; summary of the method: as §1
[10] = In vitro stability to trypsin promoting hydrolysis after 2 hr incubation time; format: ADME; details: read-out: Degradation; summary of the method: as §1
[11] = In vitro stability to pepsin promoting hydrolysis after 2 hr incubation time; format: ADME; details: read-out: Degradation; summary of the method: as §1
[12] = In vitro stability to trypsin promoting hydrolysis after 1 hr incubation time; format: ADME; details: read-out: Degradation; summary of the method: as §1
[13] = In vitro stability to trypsin promoting hydrolysis after 8 hr incubation time; format: ADME; details: read-out: Degradation; summary of the method: as §1

Row | metabolised at 64 h [1] | metabolised at 84 h [2] | metabolised at 64 h [3] | metabolised at 84 h [4] | metabolised at 1 h [8] | metabolised at 8 h [9] | metabolised at 2 h [10] | metabolised at 2 h [11] | metabolised at 1 h [12] | metabolised at 8 h [13] | Compound | Activity (Rattus norvegicus [7]) | further results
1 | 0% | 10% | 0% | 20% | – | – | – | – | – | – | C[C@@H]1NC(=O)[C@H](CCCCN)NC(=O)CNC(=O)[C@H](CCCN=C(N)N)NC(=O)[C@@H]2CCCN2C1=O | – | –
2 | – | – | – | – | – | – | – | – | – | – | C[C@@H]1NC(=O)[C@@H](CCCCN)NC(=O)CNC(=O)[C@@H](CCCN=C(N)N)NC(=O)[C@@H]2CCCN2C1=O | 11.86 mg | Activity (Rattus norvegicus [5]): 18.88 mg; Activity (Rattus norvegicus [6]): 17.31 mg
3 | 0% | 30% | 0% | 35% | – | – | – | – | – | – | C[C@@H]1NC(=O)[C@H](CCCCN)NC(=O)[C@H](CCCCN)NC(=O)[C@H](CCCN=C(N)N)NC(=O)[C@@H]2CCCN2C1=O | – | –
4 | – | – | – | – | – | – | – | – | – | – | C[C@@H]1NC(=O)[C@@H](CCCCN)NC(=O)[C@H](CCCCN)NC(=O)[C@@H](CCCN=C(N)N)NC(=O)[C@@H]2CCCN2C1=O | 6.13 mg | –
5 | 0% | 25% | 0% | 20% | – | – | – | – | – | – | C[C@@H]1NC(=O)[C@H](CCCCN)NC(=O)[C@H](CCC(N)=O)NC(=O)[C@H](CCCN=C(N)N)NC(=O)[C@@H]2CCCN2C1=O | – | –
6 | – | – | – | – | – | – | – | – | – | – | C[C@@H]1NC(=O)[C@@H](CCCCN)NC(=O)[C@H](CCC(N)=O)NC(=O)[C@@H](CCCN=C(N)N)NC(=O)[C@@H]2CCCN2C1=O | 9.68 mg | –
7 | 0% | 40% | 0% | 38% | – | – | – | – | – | – | C[C@@H]1NC(=O)[C@H](CCCN=C(N)N)NC(=O)[C@@H]2CCCN2C(=O)[C@H](C)NC(=O)[C@H](CCCCN)NC1=O | – | –
8 | – | – | – | – | – | – | – | – | – | – | C[C@@H]1NC(=O)[C@@H](CCCN=C(N)N)NC(=O)[C@@H]2CCCN2C(=O)[C@H](C)NC(=O)[C@@H](CCCCN)NC1=O | 10.62 mg | –
9 | – | – | – | – | 10% | 98% | 95% | 50% | 79% | 99% | C[C@H](N)C(=O)N[C@@H](CCCN=C(N)N)C(=O)N1CCC[C@H]1C(=O)N[C@@H](C)C(=O)N[C@@H](CCCCN)C(=O)O (H-ARPAK-OH) | 6.07 mg | –
10 | – | – | – | – | 56% | 93% | 77% | 75% | 25% | 98% | C[C@H](NC(=O)[C@@H]1CCCN1C(=O)[C@H](CCCN=C(N)N)NC(=O)CN)C(=O)N[C@@H](CCCCN)C(=O)O (H-GRPAK-OH) | 9.31 mg | Activity (Rattus norvegicus [5]): 16.81 mg; Activity (Rattus norvegicus [6]): 13.17 mg
11 | – | – | – | – | 50% | 95% | 70% | 80% | 30% | 96% | C[C@H](NC(=O)[C@@H]1CCCN1C(=O)[C@H](CCCN=C(N)N)NC(=O)[C@@H](N)CCCCN)C(=O)N[C@@H](CCCCN)C(=O)O (H-KRPAK-OH) | 0.28 mg | –
12 | – | – | – | – | 45% | 92% | 72% | 78% | 20% | 95% | C[C@H](NC(=O)[C@@H]1CCCN1C(=O)[C@H](CCCN=C(N)N)NC(=O)[C@@H](N)CCC(N)=O)C(=O)N[C@@H](CCCCN)C(=O)O (H-QRPAK-OH) | 7.02 mg | –
